# Measurements: the RNAGym collection of RNA variant scans (doi:10.1126/science.aae0568)
# This sample holds only a part of the variants without activity.
# B1: tRNA (parent)
# chain: GUUCCGUUGGCGUAAUGGUAACGCGUCUCCCUCCUAAGGAGAAGACUGCGGGUUCGAGUCCCGUACGGAACG
# Variants of: B1
# Assay: yeast fitness relative to wild type (ratio to wild type); higher = fitter; tRNA-Arg(CCU), competitive growth, 37 C, YPD
# Summary of the method: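 Changes in genotype frequencies gave Darwinian fitness relative to wild type. Frequencies were read by 100-nucleotide paired-end sequencing of gene amplicons before and after pooled Saccharomyces cerevisiae strains, carrying tRNA-Arg(CCU) gene variants at the native locus, were competed in YPD at 37°C for 24 hours in six replicates. A genotype was kept only with ≥ 100 starting reads, and estimates < 0.5 were set to 0.5.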
row,Variant,yeast fitness
1,C29A C33G C61U C66U,≤ 0.5
2,C29G G38A U53A U64A,≤ 0.5
3,C29U A37C G41A A70C,≤ 0.5
4,C29G C30G A36G A65C,0.505
5,C29G A37U C55G,0.549
6,U28G G44C G48C,0.556
7,C29G C46A,0.661
8,C29G G63A,0.646
9,C29G C33U,≤ 0.5
10,C29A C46U C60U,≤ 0.5
11,C29G C55G A70G,≤ 0.5
12,C29A C46A C49A,≤ 0.5
13,C29G G38A A43G G50A,≤ 0.5
14,C29G G67A,0.565
15,C29A C33U C61U A69U,≤ 0.5
16,C29G U32C A40U C61U C66U,≤ 0.5
17,C29G G48C U59A,≤ 0.5
18,C29G G38A,0.614
19,C29A C31U A43U,0.506
20,C29U C46G G51A G52A,≤ 0.5
21,C29U A43C A69U,0.673
22,C29U A43G,0.883
23,C29G U35G C60U,≤ 0.5
24,C29U C34A A70U,≤ 0.5

row,Variant,yeast fitness
1,C29A A57U,≤ 0.5
2,C29A A57G,0.646
3,C29A C31U A37U A65G,≤ 0.5
4,C29A G41A A43C,0.55
5,C29A C30U A42U,≤ 0.5
6,C29A C46U C55A,0.572
7,C29G C30G C49U,0.66
8,C29U G39U C49G,≤ 0.5
9,C29U C31A G38C C60A,≤ 0.5
10,C29G C34U C62U,≤ 0.5
11,C29G G38C G44A,0.668
12,C29G C31G C49A,≤ 0.5
13,C29G C61A,≤ 0.5
14,C29U A45U U47C U54A,≤ 0.5
15,C29U A40C C49G G63A,≤ 0.5
16,C29G A37G A57U,0.617
17,C29G U54G U59A,≤ 0.5
18,C29G C30A,0.585
19,C29A C33U,≤ 0.5
20,C29A C33G,0.616
21,C29U A36C G56A,≤ 0.5
22,C29A C31U A43C G44C A65U,≤ 0.5
23,U28G G38U,0.711
24,C29G C30U U47C,≤ 0.5

row,Variant,yeast fitness
1,C29U C49U C55G G58A,≤ 0.5
2,C29U C31U C33G U35C,0.588
3,C29U C33U C66U G67A,0.598
4,C29G C33U A37G A40C,≤ 0.5
5,C29G A43C C55G,0.657
6,C29A G39C G58A,0.905
7,C29A C49U G63A,≤ 0.5
8,C29U C30U C49G,0.731
9,C29A G44C,0.778
10,C29U G51C,0.57
11,C29A A37G C55A,≤ 0.5
12,C29U C55G A65U,≤ 0.5
13,C29G G50C A65U,≤ 0.5
14,C29U C62U A70U,0.532
15,C29G C34A A37G,≤ 0.5
16,C29U C34U A57C U64C,0.549
17,C29A C31G,0.677
18,C29A C31U,0.713
19,C29A C49A,0.506
20,C29U C30G U59A,0.617
21,C29A G56C A57U,0.583
22,C29A G44A U64C,0.56
23,C29U C49A,0.592
24,C29G C55G A57G A69G,0.606

row,Variant,yeast fitness
1,C29U A45C,0.778
2,C29G C33U C61U A69C,≤ 0.5
3,C29U A42U A43U U54C C55G,≤ 0.5
4,C29U G50C A70G,≤ 0.5
5,C29G U53C U54G,0.509
6,C29G C49A G67C,≤ 0.5
7,C29G A36C G41A G50A U53C,≤ 0.5
8,C29G C33U C66U,≤ 0.5
9,C29U G41U,0.769
10,C29G C49G G50C C62G A69U,0.506
11,U28G G58C,0.771
12,C29G U47C,0.75
13,C29G U32G,≤ 0.5
14,U28G G51C C55G,≤ 0.5
15,C29A C34U G51A G52C U64C,0.663
16,C29U C61U A70G,0.728
17,U28G G41C U64C,0.521
18,C29A A37G C60A C66U,≤ 0.5
19,C29U G38C C49U G68A,≤ 0.5
20,C29U C31A A43G G67C,≤ 0.5
21,U28G C62G,0.587
22,C29A G38A A69U,0.583
23,C29G G44A G56C C62A G67C,≤ 0.5
24,C29G U54C,0.664

row,Variant,yeast fitness
1,C29U A69U,0.868
2,C29G U32A U47C C62A,≤ 0.5
3,C29A A37G U64A A70U,≤ 0.5
4,C29G U35A G48C,≤ 0.5
5,C29U C49U C55A,≤ 0.5
6,C29G C33G G41C G67C,≤ 0.5
7,C29A G38A U54C A69U,≤ 0.5
8,C29U C30U U59A G63C,≤ 0.5
9,C29G A37C,0.56
10,C29U C66G A70C,≤ 0.5
11,C29U A37U C46U U59G,≤ 0.5
12,C29U G39A G67A,0.565
13,C29G A40U G58A,≤ 0.5
14,C29U C31A,0.609
15,U28G U64C,0.864
16,U28G U64A,0.65
17,C29A A57U C60G,≤ 0.5
18,C29U C31U U54G A65U A69U,≤ 0.5
19,C29U A45C A57G A65U,≤ 0.5
20,C29G A40U G50C G67U A69G,≤ 0.5
21,C29G C34U,0.561
22,C29G C34A,0.585
23,C29G C31G C49G C61G,≤ 0.5
24,C29G G38A G44A C46U C62G,≤ 0.5

row,Variant,yeast fitness
1,C29G C30G G63A,0.607
2,C29A A37G G67C,0.62
3,C29U G38A G48C A57G,≤ 0.5
4,C29U A43G C49A,0.615
5,C29U A36U C49U,≤ 0.5
6,C29A A42U U64C,≤ 0.5
7,C29G C30U A36C A40G,≤ 0.5
8,C29U A42G A43G,≤ 0.5
9,C29G U35C C55G A57G,≤ 0.5
10,C29U A40U G41C,≤ 0.5
11,C29A G44A C49A U59A,≤ 0.5
12,C29U C30A U59G A69C,≤ 0.5
13,C29A A70G,0.723
14,C29G C55U C62U,0.567
15,C29U G41C C49A,0.62
16,C29A G50C,0.553
17,C29A A40U U47A,0.772
18,C29G C33G U35G G44A G67A,≤ 0.5
19,C29G A40U C66G,0.551
20,C29A C31U C34A A36G G56C,≤ 0.5
21,C29A C30U C34U C61U C66A,≤ 0.5
22,C29A G39A,0.725
23,C29A A57G A65C,≤ 0.5
24,C29U G44C U54A,0.55

row,Variant,yeast fitness
1,C29U G39U,1.07
2,C29U G39C,0.65
3,C29U A43U G52C U59A,≤ 0.5
4,C29U G44C C49U A57U A69U,≤ 0.5
5,C29G C46A A57G U59C,≤ 0.5
6,U28G G51U U64A C66U A69C,≤ 0.5
7,C29U C30A C61U,≤ 0.5
8,C29U C30A C61G,≤ 0.5
9,C29U C33A A36C A42C A45G,≤ 0.5
10,C29A U35C C66U,≤ 0.5
11,C29U C33U U54A,≤ 0.5
12,C29G G44C C49G A57C,0.598
13,U28G G38C A40G,0.546
14,C29A G51A C55A G56C A65U,≤ 0.5
15,C29G C33U G58C C60G C62A,≤ 0.5
16,C29G G68U,0.68
17,C29A A37C,0.597
18,U28G C60A,0.53
19,C29G U32C G51A,0.723
20,C29G C33A C34G,≤ 0.5
21,C29A C34U G48C A57U,≤ 0.5
22,C29U A70C,0.867
23,C29G A57G,0.715
